Experimental data as given in the EternaBench riboswitch data.

Test system: MS2 coat protein
Assay: apparent Kd, MS2 coat protein; higher = weaker binding; RNA-MaP array; tryptophan 2.4 mM where present
Method in brief: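 The apparent Kd is the median of filtered binding-curve fits, one per cluster, to green signal normalised to red-channel RNA signal and control-cluster median Fmax. The clusters were on Illumina sequencing chips, and stalled E. coli RNA polymerase had transcribed the designs on them. Titration used SNAP-549-labelled MS2 coat protein from 0.7 or 1.5 nM, doubling to 3 µM, without and then with constant ligand, in 100 mM Tris-HCl pH 7.5, 80 mM KCl, 4 mM MgCl2, BSA, DTT, yeast tRNA and Tween-20.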

[1] = designed as: ON switch for tryptophan, no ligand
[2] = ligand present: tryptophan, designed as: ON switch for tryptophan
[3] = designed as: OFF switch for tryptophan, no ligand
[4] = ligand present: tryptophan, designed as: OFF switch for tryptophan

Row | Sequence | apparent Kd [1] [µM] | apparent Kd [2] [µM] | apparent Kd [3] [µM] | apparent Kd [4] [µM]
1 | CAAAAUAUAACGGCCGCCACUUACUCAUGAGGUAACAACAUGAGGAUCACCCAUGUUUGAGGAUCAAGGACCGGGUUAUAUUUUG | 0.0307 | 0.017 |  | 
2 | CAUCCUAGUACAUGAGGAUCACCCAUGUAUCGAGGACCGGUACGGCCGCCACUCGAAUGGCGGAUCGUUAAUCCUCUAGGAUGGA |  |  | 0.01 | 0.0135
3 | CCUCAUGAACAUGAGGAUCACCCAUGUACACGAGGACCGGUACGGCCGCCACUCGAAUAAGCUAAAUAUAAAUAAUAAUAAUAGC |  |  | 0.0169 | 0.0376
4 | CUAAAUAUAUCGGCCGCCACUUACUCAUGAGGUAACAACAUGAGGAUCACCCAUGUUUGAGGAUCAAGGACCGGGAUAUAUUUAG | 0.0278 | 0.019 |  | 
5 | CUACAUUUGUAGAAACCGGUCAACAAUAAUCGAGGACCGGUACGGCCGCCACUCGAUGUGAAAUCACAUGAGGAUCACCCAUGUA | 0.018 | 0.0181 |  | 
6 | CUAUAAGUACCGGUCCUCAGAUCCUCAUGACGAGGACCGGUACGGCCGCCACUCGAAACAUGAGGAUCACCCAUGUAAUAAUAAU |  |  | 0.0183 | 0.0186
7 | CUCAUCCACGCGGCCGCCACUAUAUUGUGGUGCGUAUGUGUCGUAAUACAUGAGGAUCACCCAUGUAGGACCGGGCGUGGAUGAG |  |  | 0.0108 | 0.0204
8 | CUGUACAUCUCGGCCGCCACUGCUGACAUGGGAGUCACCCAUGUCCACAUGAGGAUCACCCAUGUCAGGACCGGGAGGUGUGCAG | 0.0498 | 0.255 |  | 
9 | GAUAUAUAGGCGGCCGCCACUGAUUUUCAUAUAUAUAUAACAUGAGGAUCACCCAUGUAGAUAUACAGGACCGGGCCUAUAUAUU | 0.0145 | 0.0134 |  | 
10 | GAUCGAAAUAACGUCUAGGAAAACUAGACGCGAGGACCGGUACGGCCGCCACUCGGGUGGCACAUGAGGAUCACCCAUGUAGAUC |  |  | 0.0787 | 0.105
11 | GCAUCCUAGUCGGCCGCCACUACAACAUGAGGAUCACCCAUGUGUGGGAGAUCCGUCCUACGAAGUAGGACCGGGACUAGGAUGC | 0.272 | 0.444 |  | 
12 | GGAUAGGACACGGCCGCCACUGCGCUAGGAUACUAGAACAUUUCCUCACAUGAGGAUCACCCAUGUAGGACCGGGUGUCCUAUCG |  |  | 0.0496 | 0.152
13 | GGAUGCGGCACGGCCGCCACUGCGGUGGUGUGACAUGAGGAUCACCCAUGUUGUCAUGCGGCCCUUAGGACCGGGUGGCGUGUCC |  |  | 0.0464 | 0.047
14 | GGCACAUAGUCGGCCGCCACUAGUGGGAAAUGGGAGAACAUGAGGAUCACCCAUGUAUUAUAGCCUAGGACCGGGACUAUGUGCC |  |  | 0.0748 | 0.105
15 | GGCCAUGGAAACAUGGCGGCGGCGUAUGCGCGAGGACCGGUACGGCCGCCACUCGGGCGACAUGAGGAUCACCCAUGUUCCUCAU |  |  | 0.182 | 0.478
16 | GGCGCUGCGUCGGCCGCCACUAGUGGGUAAUGGGUGUACAUGAGGAUCACCCAUGUAUUUUGGCCUAGGACCGGGACGUGGCGCC |  |  | 0.453 | 0.503
17 | GGGUACAUCGCGGCCGCCACUUAUGUAAAUACAUGAGGAUCACCCAUGUCGAUGGAGACAUCGGAAAGGACCGGGUGAUGUACCG | 0.198 | 0.0475 |  | 
18 | GGUUACUCUACGGCCGCCACUGAUUAUUUAUAAUCCUGUACAUAAACAUGAGGAUCACCCAUGUACAGGACCGGGUAGUGUAACC | 0.0338 | 0.0294 |  | 
19 | GGUUACUCUACGGCCGCCACUGUUAAAUAAUAAACCUGUACAUAAACAUGAGGAUCACCCAUGUACAGGACCGGGUAGUGUAACC | 0.0321 | 0.0161 |  | 
20 | GUAGCGACGGCGGCCGCCACUCACAGGUGAGGGUAGACCAACCUUCACAUGAGGAUCACCCAUGUGAGGACCGGGCUGUCGCUAC |  |  | 0.0909 | 0.146
21 | UAAUCCGGUCCUCGAUAGGUGAUCCUCUAACGAGGACCGGUACGGCCGCCACUCGAUAACAUGAGGAUCACCCAUGUAAUAAUAA |  |  | 0.044 | 0.0338
22 | UCGUUUUAGUCGGCCGCCACUGUGAGCAUGGUUAACAUGAGGAUCACCCAUGUCCCGUACUAUAACAGGACCGGGACGUAGUUGC | 0.093 | 0.0228 |  | 
23 | UCUGCCGCGGCUCCGAUCCUCCUGUAGUUCCGAGGACCGGUACGGCCGCCACUCGUAGCACAUGAGGAUCACCCAUGUCUUGCGG |  |  | 0.00945 | 0.0112
24 | UGUACCAUGUCGGCCGCCACUCAUGAUAAACAUGAGGAUCACCCAUGUGGCGUCAAAGACGCUAUGAGGACCGGGACAUGGUACU | 0.0132 | 0.0106 |  | 
25 | UGUAUUGGAAACAGUACUAGUGAUCCGGUCCGAGGACCGGUACGGCCGCCACUCGAAAUUAAUAAACAUGAGGAUCACCCAUGUA |  |  | 0.0148 | 0.0342
26 | UGUCAGCGAAAGUUGACAUGUCUUACCGGUCGAGGACCGGUACGGCCGCCACUCGAUCUCUCGCACAUGAGGAUCACCCAUGUCG | 0.0127 | 0.0112 |  | 
27 | UUAUAAGUACCGGUCCUCAGAUCCUCAUGACGAGGACCGGUACGGCCGCCACUCGAAACAUGAGGAUCACCCAUGUAAUAAUACU |  |  | 0.0264 | 0.0202
28 | UUAUGCAGGUCGGCCGCCACUACACACAUGAGGAUCACCCAUGUAGUUACUGGGUGAAGUGGCAGUAGGACCGGGACCUGCAUAC | 0.553 | 0.316 |  | 
29 | UUCUACGACGAUCUGGGAAAACCAGAUCGACGAGGACCGGUACGGCCGCCACUCGUGUUUCUUUAACAUGAGGAUCACCCAUGUA | 0.0205 | 0.0145 |  | 
